From ChEMBL document CHEMBL1132228, “Unique analogues of anandamide: arachidonyl ethers and carbamates and norarachidonyl carbamates and ureas” (J Med Chem, 1999)

Columns and labels:
Mus musculus [1] = experiment: The compound tested in vivo for hypothermia as changes in rectal temperature (RT); format: functional
Outline: (§1)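 Separate mice dosed iv by tail vein in ethanol:emulphor:saline 1:1:18. Rectal temperature taken by thermistor probe before and 4 min after injection; the change was recorded. Mice then placed on a 5.5-cm ring 16 cm high; time motionless over 5 min was taken as % of 300 s. Immobility ED50 from probit-log dose regression.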

Cannabinoid receptor 1 [2] = biological target: T1, Cannabinoid receptor 1 (Rattus norvegicus, UniProt P20272); experiment: The compound was tested for Ki value against rat whole brain P2 membrane preparation in presence of enzyme inhibitor PMSF.
T1 sequence (P20272 whole entry): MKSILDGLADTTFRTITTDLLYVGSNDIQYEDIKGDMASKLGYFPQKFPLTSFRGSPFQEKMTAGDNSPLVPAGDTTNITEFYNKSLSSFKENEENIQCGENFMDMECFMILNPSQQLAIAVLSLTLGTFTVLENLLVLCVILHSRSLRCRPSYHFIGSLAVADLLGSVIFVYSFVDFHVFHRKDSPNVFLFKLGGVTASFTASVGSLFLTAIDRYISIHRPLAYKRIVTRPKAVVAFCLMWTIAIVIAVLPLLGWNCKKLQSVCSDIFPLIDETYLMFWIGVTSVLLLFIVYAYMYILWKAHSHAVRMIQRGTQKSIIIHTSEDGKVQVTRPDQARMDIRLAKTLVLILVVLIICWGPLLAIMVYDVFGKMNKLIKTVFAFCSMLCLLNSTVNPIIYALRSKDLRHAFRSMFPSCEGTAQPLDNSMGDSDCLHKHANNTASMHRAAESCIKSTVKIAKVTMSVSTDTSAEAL
Outline: (§2)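 Rat whole-brain P2 membranes (100-150 µg protein) incubated 1 h at 30 °C with 1 nM [3H]CP-55,940 and analogue at 1 nM-10 µM, with or without PMSF (50 µM). Buffer: 50 mM Tris-HCl, 1 mM EDTA, 3 mM MgCl2, 5 mg/mL BSA; ethanol ≤0.4%. Nonspecific binding with 1 µM CP-55,940. Stopped with ice-cold buffer, then rapid filtration on PEI-treated filters. Triplicates; 3-6 experiments; mean ± SE.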

Mus musculus [3] = experiment: The compound tested in vivo for antinociception as measured by tail flick response(TF); format: functional
Outline: (§3)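 Mice dosed iv by tail vein in ethanol:emulphor:saline 1:1:18. Tail flick to heat measured at 4 min, with 2-4 s baseline and 10 s cut-off, expressed as %MPE. Same mice then placed in photocell cages; beam breaks counted over 10 min and expressed as % of control. 6 mice/dose. ED50 from probit versus log dose by least-squares regression.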

Mus musculus [4] = experiment: The compound tested in vivo for inhibition of spontaneous activity(SA); format: functional; outline: as §3
Cannabinoid receptor 1 [5] = biological target: T1, Cannabinoid receptor 1; experiment: The compound was tested for Ki value against rat whole brain P2 membrane preparation in absence of enzyme inhibitor PMSF; outline: as §2
Mus musculus [6] = experiment: The compound tested in vivo for ring immobility (RI); format: functional; outline: as §1
Mus musculus [7] = experiment: The compound tested in vivo for antinociception as measured by tail flick response(TF) activity at 30 mg/kg; format: functional; outline: as §3
Mus musculus [8] = experiment: The compound tested in vivo for inhibition of spontaneous activity(SA)at 30 mg/kg; format: functional; set-up: scale not given: the % may be the effect or the level left; outline: as §3
Mus musculus [9] = experiment: The compound tested in vivo for ring immobility (RI)a; format: functional; outline: as §1

**Q.** How did the ED50 (Mus musculus [1]) turn out when `CCCCC/C=C\C/C=C\C/C=C\C/C=C\CCCNC(=O)NCCC` was run?
**A.** 3.4 mg/kg

**Q.** What about the Ki (Cannabinoid receptor 1 [2]) of the same compound?
**A.** 91 nM

**Q.** And the ED50 (Mus musculus [3])?
**A.** 8.9 mg/kg

**Q.** And the ED50 (Mus musculus [4])?
**A.** 7.2 mg/kg

**Q.** And the Ki (Cannabinoid receptor 1 [5])?
**A.** 170 nM

**Q.** What about the ED50 (Mus musculus [6]) of the same compound?
**A.** 5.4 mg/kg

**Q.** Which Ki (Cannabinoid receptor 1 [2]) does the source give for `CCCCC/C=C\C/C=C\C/C=C\C/C=C\CCCCOC(=O)NC(C)C` here?
**A.** 995 nM

**Q.** `CCCCC/C=C\C/C=C\C/C=C\C/C=C\CCCNC(=O)NCC` was tested. Which ED50 (Mus musculus [1]) did it give?
**A.** 16.2 mg/kg

**Q.** And the Ki (Cannabinoid receptor 1 [2])?
**A.** 156 nM

**Q.** What about the ED50 (Mus musculus [3]) of the same compound?
**A.** 3.3 mg/kg

**Q.** What about the ED50 (Mus musculus [4]) of the same compound?
**A.** 2.8 mg/kg

**Q.** What about the ED50 (Mus musculus [6]) of the same compound?
**A.** 19.9 mg/kg

**Q.** What does the source list for `CCCCC/C=C\C/C=C\C/C=C\C/C=C\CCCNC(=O)OC(C)C`?
**A.** Activity (Mus musculus [7]): 3%; Activity (Mus musculus [8]): 35%; Ki (Cannabinoid receptor 1 [2]): 1230 nM

**Q.** For `C=CCOCCCC/C=C\C/C=C\C/C=C\C/C=C\CCCCC`, which Ki (Cannabinoid receptor 1 [2]) is on record?
**A.** 1170 nM

**Q.** With `CCCCC/C=C\C/C=C\C/C=C\C/C=C\CCCNC(=O)NC` as the compound, how does the ED50 (Mus musculus [1]) read?
**A.** 2.2 mg/kg

**Q.** What about the Ki (Cannabinoid receptor 1 [2]) of the same compound?
**A.** 436 nM

**Q.** And the ED50 (Mus musculus [3])?
**A.** 12.3 mg/kg

**Q.** And the ED50 (Mus musculus [4])?
**A.** 9.9 mg/kg

**Q.** And the ED50 (Mus musculus [6])?
**A.** 4.51 mg/kg

**Q.** For `C#CCOCCCC/C=C\C/C=C\C/C=C\C/C=C\CCCCC`, which Ki (Cannabinoid receptor 1 [2]) is on record?
**A.** 1580 nM

**Q.** How did the Activity (Mus musculus [7]) turn out when `CCCCC/C=C\C/C=C\C/C=C\C/C=C\CCCNC(=O)NCCOC` was run?
**A.** 32%

**Q.** What about the Activity (Mus musculus [8]) of the same compound?
**A.** 69%

**Q.** And the Ki (Cannabinoid receptor 1 [2])?
**A.** 746 nM

**Q.** And the ED50 (Mus musculus [6])?
**A.** 3 mg/kg

**Q.** `CCCCC/C=C\C/C=C\C/C=C\C/C=C\CCCCOC` was tested. Which Ki (Cannabinoid receptor 1 [2]) did it give?
**A.** 4260 nM

**Q.** Which Ki (Cannabinoid receptor 1 [2]) does the source give for `CCCCC/C=C\C/C=C\C/C=C\C/C=C\CCCCOC(C)CC` (stereo not given) here?
**A.** 1310 nM

**Q.** For `CCCCC/C=C\C/C=C\C/C=C\C/C=C\CCCCOCCCC`, which Ki (Cannabinoid receptor 1 [2]) is on record?
**A.** 1710 nM

**Q.** Which Ki (Cannabinoid receptor 1 [2]) does the source give for `CCCCC/C=C\C/C=C\C/C=C\C/C=C\CCCCOCC(C)C` here?
**A.** 2480 nM

**Q.** For `CCCCC/C=C\C/C=C\C/C=C\C/C=C\CCCC(=O)NCCO` [ANANDAMIDE], which ED50 (Mus musculus [3]) is on record?
**A.** 6.2 mg/kg

**Q.** `CCCCC/C=C\C/C=C\C/C=C\C/C=C\CCCCOCCF` was tested. Which Ki (Cannabinoid receptor 1 [2]) did it give?
**A.** 885 nM

**Q.** Which Ki (Cannabinoid receptor 1 [2]) does the source give for `CCCCC/C=C\C/C=C\C/C=C\C/C=C\CCCCOC(=O)NCCC` here?
**A.** 471 nM

**Q.** How did the Ki (Cannabinoid receptor 1 [2]) turn out when `CCCCC/C=C\C/C=C\C/C=C\C/C=C\CCCCOCC1CC1` was run?
**A.** 578 nM

**Q.** For `CCCCC/C=C\C/C=C\C/C=C\C/C=C\CCCNC(=O)NC(C)C`, which ED50 (Mus musculus [1]) is on record?
**A.** 1.28 mg/kg

**Q.** What about the Ki (Cannabinoid receptor 1 [2]) of the same compound?
**A.** 131 nM

**Q.** And the ED50 (Mus musculus [3])?
**A.** 2.4 mg/kg

**Q.** And the ED50 (Mus musculus [4])?
**A.** 5.8 mg/kg

**Q.** And the Ki (Cannabinoid receptor 1 [5])?
**A.** 204 nM

**Q.** What about the ED50 (Mus musculus [6]) of the same compound?
**A.** 38 mg/kg

**Q.** With `CCCCC/C=C\C/C=C\C/C=C\C/C=C\CCCNC(=O)NCCO` as the compound, how does the ED50 (Mus musculus [1]) read?
**A.** 2.6 mg/kg

**Q.** What about the Ki (Cannabinoid receptor 1 [2]) of the same compound?
**A.** 347 nM

**Q.** And the ED50 (Mus musculus [3])?
**A.** 4 mg/kg

**Q.** And the ED50 (Mus musculus [4])?
**A.** 3.1 mg/kg

**Q.** And the ED50 (Mus musculus [6])?
**A.** 3.9 mg/kg

**Q.** `CCCCC/C=C\C/C=C\C/C=C\C/C=C\CCCCOCCC` was tested. Which Ki (Cannabinoid receptor 1 [2]) did it give?
**A.** 1080 nM

**Q.** Which results are given for `CCCCC/C=C\C/C=C\C/C=C\C/C=C\CCCNC(=O)NCC(C)C`?
**A.** Activity (Mus musculus [7]): 26%; Activity (Mus musculus [8]): 59%; Ki (Cannabinoid receptor 1 [2]): 335 nM

**Q.** `CCCCC/C=C\C/C=C\C/C=C\C/C=C\CCCNC(=O)NCCF` was tested. Which ED50 (Mus musculus [9]) did it give?
**A.** 4.48 mg/kg

**Q.** What about the ED50 (Mus musculus [1]) of the same compound?
**A.** 0.85 mg/kg

**Q.** And the Ki (Cannabinoid receptor 1 [2])?
**A.** 55 nM

**Q.** And the ED50 (Mus musculus [3])?
**A.** 6.4 mg/kg

**Q.** What about the ED50 (Mus musculus [4]) of the same compound?
**A.** 3.5 mg/kg

**Q.** And the Ki (Cannabinoid receptor 1 [5])?
**A.** 52 nM

**Q.** Which Ki (Cannabinoid receptor 1 [2]) does the source give for `CCCCC/C=C\C/C=C\C/C=C\C/C=C\CCCCOCCO` here?
**A.** 797 nM

**Q.** For `CCCCC/C=C\C/C=C\C/C=C\C/C=C\CCCCOC(=O)NCC`, which Ki (Cannabinoid receptor 1 [2]) is on record?
**A.** 2200 nM

**Q.** How did the Ki (Cannabinoid receptor 1 [2]) turn out when `CCCCC/C=C\C/C=C\C/C=C\C/C=C\CCCCOCC` was run?
**A.** 2200 nM

**Q.** Which results are given for `CCCCC/C=C\C/C=C\C/C=C\C/C=C\CCCNC(=O)OCC`?
**A.** Activity (Mus musculus [7]): 5%; Activity (Mus musculus [8]): 36%; Ki (Cannabinoid receptor 1 [2]): 218 nM

**Q.** `CCCCC/C=C\C/C=C\C/C=C\C/C=C\CCCCOC(C)C` was tested. Which Ki (Cannabinoid receptor 1 [2]) did it give?
**A.** 871 nM

**Q.** Which results are given for `CCCCC/C=C\C/C=C\C/C=C\C/C=C\CCCNC(=O)OCCF`?
**A.** Activity (Mus musculus [7]): 20%; Activity (Mus musculus [8]): 18%; Ki (Cannabinoid receptor 1 [2]): 331 nM
